Activity calls are given as the source filed them. No cut-off for these calls is given here.
Tests used:
[1] = test system: HEK293T; experiment: Induction of STING R232H mutant (unknown origin) expressed in HEK293T cells assessed as increase in luciferase coupled ISG54-ISRE activity incubated for 18 hrs luciferase reporter gene assay; type: cell-based; details: Homo sapiens, filed as activator
[2] = test system: Stimulator of interferon genes protein (Homo sapiens), Q86WV6 [R71H,G230A,R293Q]; experiment: Induction of STING HAQ mutant (unknown origin) expressed in HEK293T cells assessed as increase in luciferase coupled ISG54-ISRE activity incubated for 18 hrs luciferase reporter gene assay; type: cell-based; details: filed as activator
Stimulator of interferon genes protein (Homo sapiens), Q86WV6 [R71H,G230A,R293Q], sequence (Q86WV6 whole entry R71H/G230A/R293Q): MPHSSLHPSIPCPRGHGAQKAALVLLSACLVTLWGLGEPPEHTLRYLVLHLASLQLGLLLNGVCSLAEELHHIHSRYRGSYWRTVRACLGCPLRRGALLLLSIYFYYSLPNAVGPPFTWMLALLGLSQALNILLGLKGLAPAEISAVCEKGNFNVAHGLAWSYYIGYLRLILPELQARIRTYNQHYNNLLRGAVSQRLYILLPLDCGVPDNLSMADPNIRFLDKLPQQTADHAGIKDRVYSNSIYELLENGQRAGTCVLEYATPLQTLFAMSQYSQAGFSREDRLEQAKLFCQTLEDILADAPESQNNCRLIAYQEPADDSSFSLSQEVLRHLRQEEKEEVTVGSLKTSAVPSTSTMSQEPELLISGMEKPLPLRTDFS

[3] = test system: HEK293T; experiment: Activation of human STING R232H mutant expressed in HEK293T cells assessed as phosphorylation at (Ser366) upto 10 uM incubated for 2 hrs and measured by Western blot analysis; type: cell-based; details: filed as activator, dose microM <=10, time 2.0 hrs
Procedure, shortened: (§1)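 HEK293T clones stably carrying each human STING variant, picked by blasticidin selection and limiting dilution. 5 x 10^5 cells were exposed to compound at 10μM for 2 h, lysed in RIPA with phosphatase and protease inhibitors, and 10 μg protein run on 10% SDS-PAGE. Immunoblots probed for pSTING (Ser366), pIRF3 (Ser396), total STING, IRF3 and actin, detected by ECL.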

[4] = test system: Stimulator of interferon genes protein (Homo sapiens), Q86WV6 [R71H,G230A,R293Q]; experiment: Activation of human STING HAQ mutant expressed in HEK293T cells assessed as phosphorylation at (Ser366) at 10 uM incubated for 2 hrs and measured by Western blot analysis; type: cell-based; details: filed as activator; procedure, shortened: as §1
[5] = test system: Stimulator of interferon genes protein (Homo sapiens), Q86WV6 [R71H,G230A,R293Q]; experiment: Activation of human STING HAQ mutant expressed in HEK293T cells assessed as phosphorylation of IRF-3 at (Ser396) at 10 uM incubated for 2 hrs and measured by Western blot analysis; type: cell-based; details: filed as activator; procedure, shortened: as §1
[6] = test system: Stimulator of interferon genes protein (Homo sapiens), Q86WV6 [UNDEFINED MUTATION]; experiment: Activation of human STING R232 in A 172 cells assessed as phosphorylation at (Ser366) at 10 uM incubated for 2 hrs and measured by Western blot analysis; type: cell-based; details: filed as activator
Stimulator of interferon genes protein (Homo sapiens), Q86WV6 [UNDEFINED MUTATION], sequence (Q86WV6 whole entry, looked up, change not shown): as the sequence (Q86WV6 whole entry R71H/G230A/R293Q) above, with H71R, A230G, Q293R counted along it
Procedure, shortened: (§2)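 Tumor cell lines or human primary cells carrying endogenous STING variants; STING KO cells as control. 10µM for 2 h, then lysed in RIPA with phosphatase and protease inhibitors. 10 μg protein on 10% SDS-PAGE, blotted for pSTING (Ser366), pIRF3 (Ser396), STING, IRF3 and actin, ECL detection.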

[7] = test system: Stimulator of interferon genes protein (Homo sapiens), Q86WV6 [UNDEFINED MUTATION]; experiment: Activation of human STING R232 in A 172 cells assessed as phosphorylation of IRF-3 at (Ser396) at 10 uM incubated for 2 hrs and measured by Western blot analysis; type: cell-based; details: filed as activator; procedure, shortened: as §2
[8] = test system: Stimulator of interferon genes protein (Homo sapiens), Q86WV6 [UNDEFINED MUTATION]; experiment: Activation of human STING R232 in human CCRF-SB cells assessed as phosphorylation at (Ser366) at 10 uM incubated for 2 hrs and measured by Western blot analysis; type: cell-based; details: filed as activator; procedure, shortened: as §2
[9] = target: T1, Stimulator of interferon genes protein (Homo sapiens, UniProt Q86WV6); experiment: Activation of human STING expressed in human PBMC cells assessed as phosphorylation of IRF3 at (Ser396) at 10 uM incubated for 2 hrs and measured by Western blot analysis; type: cell-based; details: filed as activator; procedure, shortened: as §2
T1 sequence (Q86WV6 whole entry): as the sequence (Q86WV6 whole entry R71H/G230A/R293Q) above, with H71R, A230G, Q293R counted along it

[10] = target: T1, Stimulator of interferon genes protein; experiment: Activation of human STING in human PBMC cells assessed as induction of CXCL10 expression at 10 uM incubated upto 24 hrs and measured by qt-PCR analysis; type: cell-based; details: filed as activator, time hrs <=24
Procedure, shortened: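 2 x 10^5 freshly isolated human PBMC from healthy donors, separated on Histopaque, given a single compound concentration. Harvested early (6 hr) or late (20h). Cytokine mRNA read by qRT-PCR as relative normalized expression (fold) against vehicle-treated cells.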

[11] = test system: Stimulator of interferon genes protein (Homo sapiens), Q86WV6 [UNDEFINED MUTATION]; experiment: Activation of human STING R232 in human dendritic cells assessed as induction of CD86 measured by qt-PCR analysis; type: cell-based; details: Dendritic cell, filed as activator
Procedure, shortened: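 PBMC isolated on Histopaque 1077, ACK-lysed, monocytes purified by MACS. Monocytes at 1 x 10^6 cells/ml in RPMI/10% FBS with 100ng/ml GMCSF and 50ng/ml IL4, 37 °C, 5% CO2, for 24–36 h. Compound added (1% DMSO final) for 6 h. CD86 and CD83 read by qPCR as fold of vehicle-treated cells.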

[12] = test system: HeLa; experiment: Cytotoxicity against human HeLa cells at 5 to 10 uM; type: cell-based; details: dose 5-10 µM
[13] = AUC in BALB/c mouse at 10 mg/kg, po measured up to 24 hrs by LC-MS/MS analysis; type: ADME, organism-based; parameters: route oral, dose 10 mg/kg, time <=24; details: in vivo
Procedure, shortened: (§3)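 Overnight-fasted mice, n=3 per group, single dose by lateral tail vein (iv) or oral gavage (po). Retro-orbital blood under isoflurane at 2 min–24 h (iv) or 5 min–24 h (po). Plasma spun at 1500 x g, 15 min, 4 °C, stored -80 °C, then analysed by LCMS.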

[14] = Half life in BALB/c mouse at 5 mg/kg, iv measured up to 24 hrs by LC-MS/MS analysis; type: ADME, organism-based; details: in vivo; procedure, shortened: as §3
[15] = Cmax in BALB/c mouse at 10 mg/kg, po measured up to 24 hrs by LC-MS/MS analysis; type: ADME, organism-based; parameters: route oral, dose 10 mg/kg, time <=24; details: in vivo; procedure, shortened: as §3
[16] = Volume of distribution in BALB/c mouse at 5 mg/kg, iv measured up to 24 hrs by LC-MS/MS analysis; type: ADME, organism-based; details: in vivo
Procedure, shortened: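 Overnight-fasted mice, randomized, n=3 per group, each given a single dose by lateral tail vein (iv) or oral gavage. Blood (50 μl per point, under isoflurane) was taken from the retro-orbital plexus. Sampling was at 2 min–24 h after iv and 5 min–24 h after oral dosing. Plasma was separated at 1500 x g for 15 min at 4 °C, stored at -80 °C, and analysed by LCMS.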

[17] = target: T2, Cytochrome P450 1A2 (Homo sapiens, UniProt P05177); experiment: Inhibition of CYP1A2 (unknown origin); type: ADME
T2 sequence (P05177 whole entry): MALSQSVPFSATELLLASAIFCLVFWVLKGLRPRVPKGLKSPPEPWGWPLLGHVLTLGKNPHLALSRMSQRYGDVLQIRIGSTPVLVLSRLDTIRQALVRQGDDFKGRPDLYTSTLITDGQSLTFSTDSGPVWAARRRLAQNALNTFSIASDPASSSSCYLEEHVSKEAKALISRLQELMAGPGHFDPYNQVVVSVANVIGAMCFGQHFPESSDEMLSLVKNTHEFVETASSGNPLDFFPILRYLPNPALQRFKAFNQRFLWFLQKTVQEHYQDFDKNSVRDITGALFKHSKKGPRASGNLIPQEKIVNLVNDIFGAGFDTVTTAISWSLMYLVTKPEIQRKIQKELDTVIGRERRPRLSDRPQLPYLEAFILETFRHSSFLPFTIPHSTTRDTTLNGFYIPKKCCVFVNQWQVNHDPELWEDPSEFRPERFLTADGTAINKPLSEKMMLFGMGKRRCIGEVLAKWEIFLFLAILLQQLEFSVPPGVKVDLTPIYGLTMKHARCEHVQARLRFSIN

[18] = Chemical stability of compound in buffer at pH 3 to 8

- Activity [2]: Active
- Activity [4]: Active
- Activity [5]: Active
- Activity [6]: Active
- Activity [7]: Active
- Activity [8]: Active
- Activity [9]: Active
- AUC at 24 h [13]: 2090 ng·h/mL
- half-life [14]: 1.41 h
- Cmax [15]: 1720 ng/mL
- Vd [16]: 2.69 L/kg
- inhibition (INH) [17]: Not Active
- Stabilty [18]: Stable
Structure (SMILES): CC1(C)C(=O)N(Cc2c(F)cccc2Cl)c2cc(C(=O)NCc3c(F)cc(F)cc3F)ccc21
- Activity [1]: Active
- Activity [3]: Dose-dependent effect
- Activity [10]: Active
- Activity [11]: Active
- Activity [12]: Non-Toxic
